Paper PMC2914325 (Nanomedicine (London, England), 2010)

How the values were obtained:
[1] = Absorption and fluorescence spectroscopy, quantum yield, TCSPC lifetime, TRES; type: physicochemical; conditions: for λem: 720 nm excitation; for τ (fluorescence lifetime): TCSPC, 773 nm excitation, 820 nm detection; for Φ (quantum yield): relative to ICG in DMSO
[2] = Aggregation / stability of probes in solvents; type: physicochemical
[3] = test system: intradermal 4T1luc tumors in mouse ears; assay: High resolution noninvasive NIR imaging of intradermal ear tumors; type: in vivo, mouse (female balb/c); conditions: post-injection
Procedure, shortened: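 4T1luc cells (1×10^4) were implanted intradermally in each ear; n=3. From day 3, isoflurane-anaesthetised mice had glycerin-coated ears imaged at 800 nm (0.02 mm/pixel). Nanoparticles (0.10 mL, 4×10^13 particles/mL) or small-molecule probe (0.02 mL, 20 μM, 20% DMSO/water) were given i.v. by tail vein. Imaging was pre-, immediately post-, 4 h and 24 h post-injection, repeated days 8 and 15. Background-subtracted tumour ROI intensity was normalised to injected dose from vessel ROIs.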

[4] = test system: subcutaneous 4T1luc tumors; assay: Whole-body planar fluorescence reflectance imaging; type: in vivo, mouse (male NCR nude); conditions: 24 hours post-injection, i.v., subcutaneous 4T1luc tumor
Procedure, shortened: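 Tumours were 2×10^5 4T1luc cells s.c. in the right shoulder; n=3. Mice received i.v. 100 μl small-molecule probe (20 μM, 20% DMSO/water) or 150 μL nanoparticles. Planar NIR reflectance images (755±35 nm excitation, 830 nm emission, 60 s) were taken at 1, 4 and 24 h, with white-light/X-ray reference. Organs were then imaged ex vivo. ROI mean intensities were compared by Student's t-test (α = 0.05).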

[5] = 20% DMSO/water, room temperature

Compound | ε × 10^-3 ([1]; DMSO, room temperature) | λabs ([1]; DMSO, room temperature) | λem ([1]; DMSO, room temperature) | τ (fluorescence lifetime) ([1]; DMSO) | Φ (quantum yield) ([1]; DMSO) | aggregation ([2]; aqueous solutions) | λabs [1, 5] | λem [1, 5] | τ (fluorescence lifetime) ([1]; 20% DMSO/water) | Φ (quantum yield) ([1]; 20% DMSO/water) | stability in solvent ([2]; 20% DMSO/water) | time of peak tumor-to-normal contrast [3] | In vivo tumor contrast [4]
CC1(C)C(/C=C/C=C/C=C/C=C2/N(CCC(=O)O)c3ccc4ccccc4c3C2(C)C)=[N+](CCC(=O)[O-])c2ccc3ccccc3c21 [cypate] | 224 M^-1 cm^-1 | 790 nm | 817 nm | 0.97 ns | 0.12 | form non-emissive aggregates |  |  |  |  |  |  | 
cypate-cRGDfK |  |  |  |  |  |  | 790 nm | 804 nm | 0.24 ns | 0.036 | stable | 4 h | 1.32 +/- 0.13
